High-throughput results from PubChem BioAssay.
Arrestin-AP2 inh: inhibitors of beta-arrestin/AP2 binding, primary screen, biochemical, GPCR trafficking, flow cytometry | AID 504490, 2011 | FITC-arrestin peptide / GST-AP2 beads; AP2 beta2 appendage carries R879A mutation | inhibition, % at 10 µM | 340,000 compounds, 0.31% hits | beta-arrestin 1 C-terminal peptide binding to AP2 beta2-adaptin appendage (human);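 active means inhibition above a set limit, near 3 SD of compounds lacking own fluorescence, cut at about 54% in these data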;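 further: plate controls were DMSO wells for no effect and 5 µM unlabelled arrestin peptide for full effect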
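Material – AP2 appendage R879A on GSH beads · Buffer or medium – PBS with 0.05% Tween 20 and 0.1% BSA · Probe or stimulus – fluorescein-tagged arrestin peptide at 50 nM final · Incubation – compound with beads 12 min RT, then probe 1 h RT · Detection – high-throughput flow cytometry of beads, ex 488, em 535 nm · Evaluation – percent response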
APOBEC3G inh: APOBEC3G DNA deaminase inhibitors, primary screen, biochemical, fluorescence, single-stranded DNA substrate, uHTS; DNA dC->dU-editing enzyme APOBEC-3G (Homo sapiens), Q9HC16; recombinant A3G, ssDNA deamination FAM/TAMRA fluorescence; inhibition, % at 20 µM; 330,000 compounds, 0.28% hits;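 active means inhibition of at least 40% at 20 µM, with no more than 30% in the related APOBEC3A deaminase screen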;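 further: plate controls were DMSO wells with A3G for no effect and wells lacking A3G enzyme for full effect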
Target sequence (Q9HC16 whole entry, looked up): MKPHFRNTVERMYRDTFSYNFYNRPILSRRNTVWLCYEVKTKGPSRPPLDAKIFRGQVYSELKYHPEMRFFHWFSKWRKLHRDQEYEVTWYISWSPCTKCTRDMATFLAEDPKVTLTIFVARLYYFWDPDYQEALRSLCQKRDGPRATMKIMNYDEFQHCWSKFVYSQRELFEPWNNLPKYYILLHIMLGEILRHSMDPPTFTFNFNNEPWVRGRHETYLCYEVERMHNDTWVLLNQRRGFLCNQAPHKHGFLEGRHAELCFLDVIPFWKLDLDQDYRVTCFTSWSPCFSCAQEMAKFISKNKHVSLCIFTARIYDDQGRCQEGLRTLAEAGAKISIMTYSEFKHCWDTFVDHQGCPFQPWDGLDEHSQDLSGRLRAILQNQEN
AHR activator: AHR activators, primary screen, cell-based, luminescence, luciferase reporter, human; AID 2796, 2010; activation, % at 5 µM; Aryl hydrocarbon receptor (Homo sapiens), P35869; 320,000 compounds, 2.5% hits; AHR-responsive luciferase reporter cells; in the data active means activation above about 47%;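 further: 0% = vehicle wells and 100% = reference agonist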
APOBEC3A inh: APOBEC3A ssDNA deaminase inhibitors, primary screen, selectivity assay for APOBEC3G inhibitor project, biochemical, FAM/TAMRA oligo cleavage fluorescence; 330,000 compounds, 0.41% hits; inhibition, % at 20 µM; AID 493011, 2011; recombinant A3A, FAM/TAMRA ssDNA deamination fluorescence; DNA dC->dU-editing enzyme APOBEC-3A (Homo sapiens), P31941;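 active means at least 40% inhibition at 20 µM here, with at most 30% in a related deaminase screen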;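 further: plate controls were A3A with DMSO for no effect and wells lacking A3A enzyme for full effect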
UCH37 DUB inh: inhibitors of human UCH37 deubiquitinase, primary screen, biochemical, Ub-AMC cleavage, fluorescence; purified proteasome/UCH37; inhibition, % (no concentration beside the values); 330,000 compounds, 0.33% hits; AID 588478, 2011;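 active means mean inhibition over replicate wells above about 20%, limit read from the data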;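 further: 0% = compound-free wells with enzyme and 100% = wells lacking proteasome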
Target sequence (Q9Y5K5 whole entry, looked up): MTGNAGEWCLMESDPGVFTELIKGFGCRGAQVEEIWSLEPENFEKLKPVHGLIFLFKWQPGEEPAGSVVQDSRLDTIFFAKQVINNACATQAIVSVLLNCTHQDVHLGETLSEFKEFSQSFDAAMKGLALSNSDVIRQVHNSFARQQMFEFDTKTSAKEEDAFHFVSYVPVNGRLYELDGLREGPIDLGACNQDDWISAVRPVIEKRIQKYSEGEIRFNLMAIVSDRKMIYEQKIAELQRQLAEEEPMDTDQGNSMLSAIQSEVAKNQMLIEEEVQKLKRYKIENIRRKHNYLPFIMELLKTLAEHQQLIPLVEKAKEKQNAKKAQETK
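Signal – fluorescence, ex 355 nm, em 460 nm · System – Proteasome-bound UCH37 · Input – 0.15 nM proteasome as dispensed · Timing – 30 min preincubation with enzyme, 25 min cleavage at room temperature · Read-out basis – percent inhibition of cleavage signal versus uninhibited and no-proteasome wells · Medium – Tris-HCl pH 7.4 with ATP-MgCl2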
PolyA inhibitor: polyadenylation inhibitors in yeast reporter cells, primary screen, luminescence, S. cerevisiae; S. cerevisiae SKY197-pL101 polyadenylation reporter, beta-gal luminescence; efflux-impaired pdr1/pdr3 knockout yeast; score 100 = 6 SD above DMSO; activity score, % at 12 µM; 300,000 compounds, 0.02% hits; AID 1875, 2009;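 active means lowest replicate activity score at least 50, where 100 means six control SD above control mean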;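 further: yeast exposed to compound for 9 h at 30 °C; higher score means more reporter readthrough which indicates perturbed polyadenylation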
Starred values were filed as active, the others as inactive; i = inactive; x = no result shown. Sampled rows, rich in hits. Any-hit rate of the full collection: about 3.4%.

SMILES | Arrestin-AP2 inh | APOBEC3G inh | AHR activator | APOBEC3A inh | UCH37 DUB inh | PolyA inhibitor
COc1ccc(Cl)cc1NC(=O)CN(C)C(=O)c1sccc1-c1ccccc1 | -6.5 | 3.1 | 55.2* | 3.3 | 3.0 | x
CC(C)(C)c1ccccc1NC(=O)c1cc(-c2ccncc2)nc2ccccc12 | -5.1 | 1.0 | 52.5* | 10.1 | 5.7 | x
Cc1cc(Cl)n2ncc(-c3ccccc3)c2n1 | 4.3 | -5.9 | 0.1 | -2.1 | 2.1 | 11.4
Cc1cccc2c1nc(-c1ccccc1)n1nnnc21 | 11.6 | -6.3 | 56.9* | 1.1 | -11.0 | -11.6
O=c1c2[nH]c3ccccc3c2ncn1CCCn1ccnc1 | 6.4 | -5.3 | 65.6* | 1.4 | -3.5 | 17.0
O=C(CN1CCSCC1)NN=Cc1cccc(Cl)c1 | x | x | x | x | 5.0 | x
COc1ccc(C(=O)NN=C(C)c2cccc(NC(=O)C(F)(F)F)c2)cc1 | x | x | x | x | -0.2 | x
CS(=O)(=O)c1ccc2nc(NC(=O)CCC(=O)c3cccs3)sc2c1 | -3.3 | -0.9 | 52.5* | 2.1 | -0.8 | 4.3
Cc1ccc(NC(=S)Nc2cccc3ccccc23)cc1 | 2.8 | -7.5 | 7.7 | -7.2 | 1.9 | 10.7
Cc1cc(C(=O)N/N=C/c2cc(Br)ccc2OC(=O)c2ccccc2Cl)n[nH]1 | -8.2 | -15.6 | 64.7* | 0.8 | x | 0.9
COCc1c(C(=O)NN=C(C)c2ccncc2)nnn1-c1nonc1N | x | x | x | x | 1.0 | x
Cc1ccc(S(=O)(=O)N(C)C)cc1NC(=S)Nc1cccc2ccccc12 | 3.6 | -2.2 | 58.9* | -4.2 | x | 8.2
Cn1ncc([N+](=O)[O-])c1C(=O)Nc1ccccc1C(=O)O | 2.0 | -3.2 | 1.2 | -3.9 | 5.2 | 0.2
COc1ccccc1-c1sc2cc3c(cc2c1C#Cc1cncn1C)OCO3 | 38.2 | -2.7 | 65.0* | 1.5 | -4.3 | x
CC1CC1C(=O)Nc1nc2ccc(Cl)cc2s1 (configuration not stated) | -19.4 | -3.0 | 67.2* | -1.5 | 2.5 | -34.8
Cn1nc(-c2ccc(Cl)cc2)c2cc(C(=O)N3CCN(C(=O)c4ccco4)CC3)sc21 | 1.1 | 3.2 | 33.9 | 2.5 | 2.6 | -13.5
O=C1C(Cl)=C(NCCN2CCCCC2)C(=O)c2ccccc21 | 1.7 | -2.5 | 16.7 | 2.8 | 40.6* | -7.5
COc1cc(OC)c(C2CC(=O)N3CN(c4ccccc4)CSC3=C2C#N)cc1OC (configuration not stated) | -57.5 | 25.2 | -2.7 | -3.6 | 4.9 | 2.1
Cc1nc2ccc(Cl)cc2nc(C)/c1=N\O | 8.1 | -0.6 | 57.8* | -7.4 | x | 2.3
COc1cccc(C=NNC(=O)c2cnn(-c3ccccc3)c2N)c1 | x | x | x | x | 4.2 | x
Cc1c(=O)n(OCc2ccc(Cl)cc2)c2ccccc2[n+]1[O-] | -8.8 | -3.2 | 59.1* | 0.6 | -18.0 | 17.4
CC(CSc1n[nH]c(=S)s1)c1ccccc1 (configuration not stated) | -6.9 | x | x | x | 4.5 | x
COc1cccc(CNC(=O)c2ccc3c(c2)N(C)CCS3)c1OC | -13.9 | -1.3 | 55.5* | -2.6 | -432.0 | -6.0
Oc1ccc(C=Nc2ccccc2-c2nc3ccccc3[nH]2)c(O)c1 | -2.3 | -3.6 | 94.6* | 1.6 | i | 0.8
CCc1cccc(C)c1NC(=O)CON=C(C)c1cc2ccccc2o1 | x | x | x | x | 4.2 | x
SMILES | Arrestin-AP2 inh | APOBEC3G inh | AHR activator | APOBEC3A inh | UCH37 DUB inh | PolyA inhibitor
O=C(Nc1ccnc(-c2ccncc2)n1)C1CC1 | 0.8 | -9.6 | 52.0* | -5.7 | -1.1 | -7.6
COc1ccc(NC(=S)NN=Cc2cccn2Cc2ccc(F)cc2)cc1 | x | x | x | x | 2.4 | x
Cc1cccc(NC(=O)C23CCC(C)(C(=NO)C2)C3(C)C)c1 (configuration not stated) | x | x | x | x | 6.3 | x
CCCCCCOc1ccc(N2C(=O)CC(S/C(N)=N/N=C(C)c3cccs3)C2=O)cc1 (configuration not stated) | x | x | x | x | 1.9 | x
COc1cccc(CNc2ccc3c(c2)nc(C)n3C)c1OC | -9.0 | 5.7 | 67.1* | 2.2 | 1.4 | 18.7
CC1(C)CC(=O)C=C(Nc2cccc(F)c2)C1 | 0.3 | -7.5 | -0.7 | -3.4 | 5.3 | -17.7
O=C(Nc1ccccc1)N1CCn2c1nc1ccccc12 | 2.4 | -11.0 | 50.6* | -7.9 | 1.6 | -27.8
CC(CC(C)C)=NNc1ccc([N+](=O)[O-])cc1[N+](=O)[O-] | x | x | x | x | 4.6 | x
O=C(NN=Cc1cccnc1)c1ccccc1[N+](=O)[O-] | x | x | x | x | -0.7 | x
COc1ccc(-c2nc(-c3cccs3)c(-c3cccs3)[nH]2)cc1O | 31.7 | -1.6 | 47.5* | -3.8 | -38.9 | -3.4
CCOC(=O)C1=C(c2ccccc2)N=c2sc(=Cc3ccc(O)cc3)c(=O)n2C1c1cccs1 (configuration not stated) | x | x | x | x | 1.5 | x
O=C(NNC1=Nc2ccccc2SC1)c1ccccc1F | 0.3 | -6.5 | 55.8* | -6.4 | 2.0 | 4.8
COc1ccc(C=Nc2nc3ccccc3n2C)cc1OC | x | x | x | x | 6.9 | x
O=C(Nc1ccc(Cl)cc1)c1ccc2ncsc2c1 | 9.0 | -3.9 | 49.4* | -1.8 | 3.1 | -21.0
C(/C=C/c1ccccc1)=NNc1nncc(-c2ccccc2)n1 | x | x | x | x | 9.8 | x
CN(C)c1ccc(C=NNC(=O)c2csnn2)cc1 | x | x | x | x | 10.9 | x
c1ccc(N2CCN(c3nc4ccccc4n4nnnc34)CC2)cc1 | -6.0 | -6.6 | 72.6* | -0.6 | -13.9 | -38.5
CC(C)Cc1nc(SCc2cccnc2)c2c(=O)n(C)c(=O)n(C)c2n1 | -2.2 | 2.7 | 17.9 | 4.5 | 3.5 | 26.3
N/C(=N\c1nc2ccccc2o1)NC(=O)c1cccc(Cl)c1 | -16.2 | -1.3 | 30.6 | 6.5 | -1.5 | -9.6
C=CCNC(=S)NNC(=O)CSc1nc2ccccc2s1 | -1.6 | 1.4 | 31.9 | -0.5 | 3.1 | 18.4
O=C(Nc1ccc(NC(=O)C2CC2)cn1)c1ccccc1 | 6.8 | -5.0 | 5.5 | 2.3 | 4.7 | -9.4
O=C(O)C(=O)/C(=C\c1ccc(Cl)cc1)c1ccc2ccccc2n1 | 3.9 | 0.2 | 65.4* | 2.2 | -25.4 | -10.0
CC(C)(C)n1[nH]c2c3c(ccc2c1=O)C(=O)c1ccccc1C3=O | 5.5 | 3.3 | 50.3* | 5.3 | 2.3 | -51.8
CCN1/C(=C/c2ccc3cc(C)ccc3[n+]2CC)Sc2cc(C)ccc21 | -73.6 | x | x | x | 13.8 | x
Cn1c(C(=O)Nc2ccc(Cl)cc2)cc2cc(Cl)ccc21 | 8.1 | -8.5 | 68.2* | -4.8 | -13.9 | -21.1
Cc1ccc(C(=O)N/N=C\c2ccncc2)s1 | -4.1 | 4.7 | 55.2* | 0.4 | x | -7.8
